Source: ChEMBL document CHEMBL5029146, “Single Diastereomers of the Clinical Anticancer ProTide Agents NUC-1031 and NUC-3373 Preferentially Target Cancer Stem Cells In Vitro” (J Med Chem, 2021)
Calls of active or inactive are those of the source. No cut-off for these calls is given here.

Legend:
KG-1a [1] = test: Cytotoxicity against human KG-1a cells assessed as cell death incubated for 72 hrs by flow cytometry based Annexin V/7-AAD assay; type: functional
Procedure, shortened: (§1)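 Cell suspensions from confluent flasks (10^5 cells per well) exposed 72 h at 37°C, humidified 5% CO2, to compound over experimentally set concentration ranges, with drug-free controls. Cells harvested by centrifugation, Annexin V/7-AAD flow cytometry. Triplicate experiments; LC50 by non-linear regression of sigmoidal dose-response curves, mean ± SEM.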

KG-1a [2] = test: Cytotoxicity against human KG-1a cells assessed as reduction in leukemic stem cells fraction >= 0.25 uM measured after 48 hrs by FACS assay; type: functional, cell-based; conditions: dose microM >=0.25, time 48.0 hrs
[3] = Prodrug activation assessed as carboxypeptidase Y-mediated metabolite C release measured upto 120 mins by NMR analysis; type: ADME; conditions: saccharomyces cerevisiae, 2 h
Procedure, shortened: (§2)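 ProTide (3.5 mg) in acetone-d6 with Trizma buffer pH 7.6. Control 31P NMR taken, then carboxypeptidase Y (0.1 mg in Trizma) added. 31P NMR spectra (202 MHz, 25°C) collected with 64 scans every 7 min. Parent and metabolite A/C fractions followed by peak integration over time.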

MIA PaCa-2 = test: Cytotoxicity against human MIA PaCa-2 cells assessed as cell death incubated for 72 hrs by MTS assay; type: functional; conditions: read-out: LC50 (the source's name)
Procedure, shortened: (§3)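 Contracted MTS viability test (BxPC-3, MIA PaCa-2, HT-29, SW620), cells plated the day before dosing. 72 h exposure to 9 serial 3.16-fold dilutions, highest 198 μM, then MTS for 4 h at 37°C and absorbance read. Run in duplicate; LC50 (concentration giving 50% cell death) taken from curve fit as mean.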

LNCaP = test: Cytotoxicity against human LNCaP cells assessed as cell death incubated for 72 hrs by flow cytometry based Annexin V/7-AAD assay; type: functional; conditions: read-out: LC50 (the source's name); procedure, shortened: as §1
[4] = Prodrug activation assessed as carboxypeptidase Y-mediated metabolite A release measured upto 120 mins by NMR analysis; type: ADME; conditions: saccharomyces cerevisiae, 2 h; procedure, shortened: as §2
HT-29 [5] = test: Cytotoxicity against human HT-29 cells assessed as cell death incubated for 72 hrs by flow cytometry based Annexin V/7-AAD assay; type: functional; conditions: read-out: LC50 (the source's name); procedure, shortened: as §1
BXPC-3 = test: Cytotoxicity against human BXPC-3 cells assessed as cell death incubated for 72 hrs by MTS assay; type: functional; conditions: read-out: LC50 (the source's name); procedure, shortened: as §3
KG-1a [6] = test: Potency index, ratio of FUDR LC50 to test compound LC50 for human KG-1a cells incubated for 72 hrs by flow cytometry using Annexin V/7-AAD assay; type: functional
Procedure, shortened: (§4)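 Annexin V/7-AAD flow cytometry after 72 h exposure at 37°C, 5% CO2, drug-free controls included, triplicate. LC50 by non-linear regression. Index is reference nucleoside LC50 (5-FU for HT-29, FUDR for KG1a) divided by test compound LC50.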

HCT-116 = test: Cytotoxicity against human HCT-116 cells assessed as cell death incubated for 72 hrs by flow cytometry based Annexin V/7-AAD assay; type: functional; conditions: read-out: LC50 (the source's name); procedure, shortened: as §1
[7] = Stability in human plasma assessed as half life; type: ADME, cell-free; conditions: time <=24 hrs
SW-620 [8] = test: Cytotoxicity against human SW-620 cells assessed as cell death incubated for 72 hrs by MTS assay; type: functional; conditions: read-out: LC50 (the source's name); procedure, shortened: as §3
[9] = Metabolic stability in cryopreserved human hepatocytes assessed as half life at 1 uM for 60 mins by HPLC-MS/MS analysis; type: ADME, cell-based, Hepatocyte; conditions: for t1/2: hepatocytes, 1 h, 1 µM
Procedure, shortened: (§5)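 Pooled cryopreserved human hepatocytes thawed, washed and resuspended in Krebs-Henseleit buffer pH 7.3. Compound at 1 μM final, incubated 0 and 60 min at 37°C/5% CO2. Quenched with acetonitrile, centrifuged; supernatant analysed by HPLC-MS/MS.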

MDA-MB-231 = test: Cytotoxicity against human MDA-MB-231 cells incubated for 72 hrs by flow cytometry using Annexin V/7-AAD assay; type: functional; conditions: read-out: LC50 (the source's name); procedure, shortened: as §1
[10] = Metabolic stability in cryopreserved human hepatocytes assessed as parent compound remaining at 1 uM for 60 mins by HPLC-MS/MS analysis; type: ADME, cell-based, Hepatocyte; procedure, shortened: as §5
KG-1a [11] = test: Cytotoxicity against human KG-1a cells assessed as reduction in leukemic stem cells fraction at >= 0.07 uM after 48 hrs by FACS assay; type: functional, cell-based; conditions: dose microM >=0.07, time 48.0 hrs
Procedure, shortened: (§6)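 KG1a AML cells were kept in RPMI with 20% foetal calf serum and penicillin/streptomycin, then exposed to a wide concentration range of each nucleoside or ProTide. Cells were stained with anti-CD34 (FITC) and anti-CD38 (PE) and read by flow cytometry. The CD34⁺/CD38⁻ stem-cell subset was expressed as a percentage of viable cells. Results are the mean ±SEM of five independent experiments.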

[12] = Prodrug activation assessed as carboxypeptidase Y-mediated metabolite A release measured within 10 mins by NMR analysis; type: ADME; conditions: saccharomyces cerevisiae; procedure, shortened: as §2
HT-29 [13] = test: Potency index, ratio of 5-FU LC50 to test compound LC50 for human HT-29 cells for 72 hrs by flow cytometry using Annexin V/7-AAD assay; type: functional; procedure, shortened: as §4
SW-620 [14] = test: Potency index, ratio of 5-FU LC50 to test compound LC50 for human SW-620 cells incubated for 72 hrs by MTS assay; type: functional
Procedure, shortened: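 SW620 MTS assay: 72 h exposure to 9 serial 3.16-fold dilutions from 198 μM, MTS 4 h at 37°C, absorbance read, duplicate. LC50 from curve fit; index is 5-FU LC50 divided by test compound LC50.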

[15] = Prodrug activation assessed as carboxypeptidase Y-mediated metabolism by measuring compound remaining within 10 mins by NMR analysis; type: ADME; conditions: saccharomyces cerevisiae; procedure, shortened: as §2
KG-1a [16] = test: Cytotoxicity against human KG-1a cells assessed as reduction in leukemic stem cells fraction up to 5 uM measured after 48 hrs by FACS assay; type: functional, cell-based; conditions: dose microM <=5, time 48.0 hrs
KG-1a [17] = test: Cytotoxicity against human KG-1a cells assessed as viable cells at 0.5 uM for 48 hrs by FITC-PE analysis (reference value: 3.9%); type: functional; procedure, shortened: as §6
KG-1a [18] = test: Cytotoxicity against human KG-1a cells assessed as viable cells at 1 uM for 48 hrs by FITC-PE analysis (reference value: 3.9 to 4%); type: functional; procedure, shortened: as §6
[19] = Drug uptake in human KG-1a cell bulk tumor fraction assessed as intracellular accumulation at 1 uM treated for 1 hr by mass spectrometry analysis; type: ADME
Procedure, shortened: (§7)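 KG1a cells (5×10^6, DMEM + 10% FCS) exposed to 1 μM compound for 1 h, harvested, then FACS-sorted into CD34+/CD38− LSC and CD34+/CD38+ bulk fractions. Pellets lysed; intracellular triphosphate quantified by mass spectrometry against a nucleoside standard curve. Five independent experiments in triplicate, mean ± SEM.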

[20] = Drug uptake in human KG-1a cell leukemic stem cells fraction assessed as intracellular accumulation at 1 uM treated for 1 hr by mass spectrometry analysis; type: ADME; procedure, shortened: as §7
KG-1a [21] = test: Cytotoxicity against human KG-1a cells assessed as viable cells at 0.25 uM for 48 hrs by FITC-PE analysis (reference value: 3.9 to 4%); type: functional; procedure, shortened: as §6
KG-1a [22] = test: Cytotoxicity against human KG-1a cells assessed as reduction in leukemic stem cells fraction up to 2.5 uM measured after 48 hrs by FACS assay; type: functional, cell-based; conditions: dose microM <=2.5, time 48.0 hrs; procedure, shortened: as §6

In the case of C[C@H](N[P@@](=O)(OC[C@H]1O[C@@H](n2ccc(N)nc2=O)C(F)(F)[C@@H]1O)Oc1ccccc1)C(=O)OCc1ccccc1, the LC50 (KG-1a [1]) is reported as 0.25 µM, the Activity (KG-1a [2]) is reported as “Active” and the Drug metabolism [3] is reported as “Metabolite_Detected”. For the same compound, the CC50 (MIA PaCa-2) was 0.19 µM, the CC50 (LNCaP) was 3.4 µM and the Drug metabolism [4] was “Metabolite_Notdetected”. It also gave a CC50 (HT-29 [5]; Homo sapiens, HT-29, 72 h) of 1 µM and a CC50 (BXPC-3) of 1.29 µM.
For C[C@H](N[P@](=O)(OC[C@H]1O[C@@H](n2ccc(N)nc2=O)C(F)(F)[C@@H]1O)Oc1ccccc1)C(=O)OCc1ccccc1, the LC50 (KG-1a [1]) was 0.31 µM, the Activity (KG-1a [2]) was “Active” and the CC50 (MIA PaCa-2) was 0.03 µM. For the same compound, the CC50 (LNCaP) was 2.6 µM, the CC50 (HT-29 [5]; Homo sapiens, HT-29, 72 h) was 1.5 µM and the CC50 (BXPC-3) was 2.44 µM.
Work on C[C@H](NP(=O)(OC[C@H]1O[C@@H](n2cc(F)c(=O)[nH]c2=O)C[C@@H]1O)Oc1cccc2ccccc12)C(=O)OCc1ccccc1 (stereo in doubt; form 1) [FOSIFLOXURIDINE NAFALBENAMIDE] yielded an LC50 (KG-1a [1]; 72 h) of 0.053 µM, a RatioLC50 (KG-1a [6]) of 23 and a CC50 (HCT-116; Homo sapiens, HCT-116, 72 h) of 3.1 µM. The half-life [7] was 582 min, the CC50 (SW-620 [8]; Homo sapiens, SW-620, 72 h) was 1.84 µM and the half-life at 1 µM ([9]; cryopreserved hepatocytes) was 34 min. It also gave a CC50 (MDA-MB-231; Homo sapiens, MDA-MB-231, 72 h) of 2.8 µM, a CC50 (HT-29 [5]; Homo sapiens, HT-29, 72 h) of 1.7 µM and a remaining at 1 h, 1 µM ([10]; cryopreserved hepatocytes, read-out: Stability) of 30%.
With C[C@H](NP(=O)(OC[C@H]1O[C@@H](n2cc(F)c(=O)[nH]c2=O)C[C@@H]1O)Oc1cccc2ccccc12)C(=O)OCc1ccccc1 (stereo in doubt; form 2) the Activity (KG-1a [11]) was “Active”.
In the case of C[C@H](NP(=O)(OC[C@H]1O[C@@H](n2cc(F)c(=O)[nH]c2=O)C[C@@H]1O)Oc1cccc2ccccc12)C(=O)OCc1ccccc1 (stereo in doubt; form 2) [FOSIFLOXURIDINE NAFALBENAMIDE], the LC50 (KG-1a [1]; 72 h) is reported as 0.052 µM, the CC50 (HCT-116; 72 h) is reported as 4.3 µM and the Drug metabolism [12] is reported as “Metabolite_Detected”. It also gave a CC50 (SW-620 [8]; 72 h) of 2.37 µM, a t1/2 [9] of 53 min and a CC50 (MDA-MB-231; 72 h) of 3.6 µM. For the same compound, the CC50 (HT-29 [5]; 72 h) was 2.1 µM, the Stability ([10]; hepatocytes, 1 h, 1 µM) was 40% and the RatioLC50 (HT-29 [13]) was 13.
In the case of C[C@H](NP(=O)(OC[C@H]1O[C@@H](n2cc(F)c(=O)[nH]c2=O)C[C@@H]1O)Oc1cccc2ccccc12)C(=O)OCc1ccccc1 (stereo in doubt; form 3), the Activity (KG-1a [11]) is reported as “Active”.
For C[C@H](NP(=O)(OC[C@H]1O[C@@H](n2cc(F)c(=O)[nH]c2=O)C[C@@H]1O)Oc1cccc2ccccc12)C(=O)OCc1ccccc1 (stereo in doubt; form 3) [FOSIFLOXURIDINE NAFALBENAMIDE], the LC50 (KG-1a [1]; 72 h) was 0.055 µM, the CC50 (HCT-116; 72 h) was 2.6 µM and the CC50 (SW-620 [8]; 72 h) was 1.46 µM. It also gave a RatioLC50 (SW-620 [14]) of 4, a t1/2 [9] of 47 min and an Activity [15] of 28%. The CC50 (MDA-MB-231; 72 h) was 2.5 µM and the CC50 (HT-29 [5]; 72 h) was 1.5 µM.
Compound O=c1[nH]cc(F)c(=O)[nH]1 [FLUOROURACIL] has an LC50 (KG-1a [1]) of 1.4 µM, a CC50 (HCT-116; Homo sapiens, HCT-116, 72 h) of 3.7 µM and a half-life [7] of 8 min. The CC50 (SW-620 [8]; Homo sapiens, SW-620, 72 h) was 7.98 µM, the CC50 (MDA-MB-231; Homo sapiens, MDA-MB-231, 72 h) was 12.6 µM and the CC50 (HT-29 [5]; Homo sapiens, HT-29, 72 h) was 5.5 µM. For the same compound, the Activity (KG-1a [16]) was “inactive”.
With C[C@H](NP(=O)(OC[C@H]1O[C@@H](n2ccc(N)nc2=O)C(F)(F)[C@@H]1O)Oc1ccccc1)C(=O)OCc1ccccc1 (some centres undefined) [FOSGEMCITABINE PALABENAMIDE] the LC50 (KG-1a [1]) was 0.28 µM, the Activity (KG-1a [17]) was 2.5% and the Activity (KG-1a [18]) was 1.9%. The Drug uptake [19] was “Active”, the half-life [7] was 498 min and the Drug uptake [20] was “Active”. It also gave a CC50 (MIA PaCa-2) of 0.1 µM, a CC50 (LNCaP) of 3.1 µM and a CC50 (HT-29 [5]; Homo sapiens, HT-29, 72 h) of 1.3 µM. It also gave a CC50 (BXPC-3) of 2.29 µM and an Activity (KG-1a [21]) of 2.7%.
Nc1ccn([C@@H]2O[C@H](CO)[C@@H](O)C2(F)F)c(=O)n1 [GEMCITABINE] gave an LC50 (KG-1a [1]) of 1.8 µM, an Activity (KG-1a [17]) of 3.9% and an Activity (KG-1a [18]) of 3.8%. The CC50 (MIA PaCa-2) was 0.01 µM, the CC50 (LNCaP) was 2.8 µM and the CC50 (HT-29 [5]; Homo sapiens, HT-29, 72 h) was 0.7 µM. For the same compound, the Activity (KG-1a [22]) was “inactive”, the CC50 (BXPC-3) was 0.74 µM and the Activity (KG-1a [21]) was 4.1%.
